Columns and labels:
Haemonchus contortus [1] = test: Compound was tested for % reduction of Haemonchus contortus worms in sheep dosed at 10 mg/kg by single ir injection; format: functional
Outline: (§1)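 Lambs with baseline fecal egg counts on days 26–28 postinoculation randomised to groups and held in individual metabolism crates. A single 10 mg/kg BW intraruminal dose was given in PEG 200. Fecal EPG was measured daily. Total H. contortus worm counts were used to calculate % reduction as (TWC control − TWC treated)/TWC control × 100, against untreated controls.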

[2] = Partition coefficient (logP) (HPLC); format: physicochemical; details: octanol/water
Outline: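 Partition coefficient measured chromatographically.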

Stomoxys calcitrans [3] = test: Insecticidal property against Stomoxys calcitrans measured as lowest concentration in bovine serum vs adult stable fly giving > 90% mortality; format: functional
Outline: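 Serum titrated with compound from 100 ppm downward was soaked into dental wicks and placed in dishes with 10 chilled adult stable flies. Kept about 48 h at about 25 °C and 75–85% humidity. Percent mortality was scored at 24 and 48 h against a wick with control serum only.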

[4] = The pKa value in aqueous solution.; format: physicochemical
Outline: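 pKa measured in aqueous solution.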

Haemonchus contortus [5] = test: The compound was tested for % reduction of Haemonchus contortus worms in gerbils dosed at 25 mg/kg.; format: functional
Outline: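 Mongolian gerbils infected with H. contortus received one oral gavage at 25 mg/kg BW in DMSO/H2O. Untreated infected gerbils served as negative controls and levamisole-dosed gerbils as positive controls, three per group. Stomachs and contents were vortexed in saline, incubated at 35 °C for at least 1 h and stained with iodine. Worms were counted per gerbil and % reduction taken against the mean of infected untreated controls.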

Rattus norvegicus = species on record: Rattus norvegicus; test: Uncoupler concentration that reduced the respiratory control index by 50% of coupled rat liver mitochondria; format: functional
[6] = (§2) Number of days posttreated in which >90% mortality of ASF was seen following exposure of insects to serum from sheep treated with 10 mg/kg of BW of compound by single ir injection; format: functional
Outline: (§3)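 Parasitized sheep (two per compound) received a single intraruminal injection at 10 mg/kg BW in PEG 200. Blood was drawn daily for 14 days and left about 24 h to separate. Serum-soaked dental wicks were exposed to adult stable flies for 48 h, with mortality compared to a serum-only control. Days posttreatment giving >90% mortality were counted.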

Haemonchus contortus [7] = test: The compound was tested for % Reduction of Haemonchus contortus worms in sheep dosed at 10 mg/kg by single ir injection; format: functional; outline: as §1
Stomoxys calcitrans [8] = test: as §2; format: functional; outline: as §3

CC(S(=O)(=O)c1ccc(OC(F)(F)F)cc1)S(=O)(=O)C(F)(F)F (stereo not drawn)
Reduction (Haemonchus contortus [1]): 100% | logP [2]: 3 | ASF (Stomoxys calcitrans [3]): 25 p.p.m. | pKa [4]: 6.2 | Reduction (Haemonchus contortus [5]): 100% | IC50 (Rattus norvegicus): 710 µM | Days [6]: 6

Cc1ccc(S(=O)(=O)CS(=O)(=O)C(F)(F)F)cc1
ASF (Stomoxys calcitrans [3]): >100 p.p.m.

O=S(=O)(CS(=O)(=O)C(F)(F)F)c1ccc(Cl)cc1Cl
ASF (Stomoxys calcitrans [3]): >100 p.p.m.

CCC(S(=O)(=O)c1ccc(Cl)cc1)S(=O)(=O)C(F)(F)F (stereo not drawn)
ASF (Stomoxys calcitrans [3]): 50 p.p.m.

O=S(=O)(c1ccc(OC(F)(F)F)cc1)C(CSc1ccc(OC(F)(F)F)cc1)S(=O)(=O)C(F)(F)F (stereo not drawn)
ASF (Stomoxys calcitrans [3]): 50 p.p.m.

CSC(S(=O)(=O)c1ccc(Cl)cc1)S(=O)(=O)C(F)(F)F (stereo not drawn)
ASF (Stomoxys calcitrans [3]): >100 p.p.m.

O=S(=O)(CS(=O)(=O)C(F)(F)F)c1cc(C(F)(F)F)cc(C(F)(F)F)c1
ASF (Stomoxys calcitrans [3]): 50 p.p.m.

O=S(=O)(CS(=O)(=O)C(F)(F)F)c1ccc(Cl)c(Cl)c1
Reduction (Haemonchus contortus [7]): 100% | logP [2]: 1.7 | ASF (Stomoxys calcitrans [3]): >100 p.p.m. | pKa [4]: 4 | Reduction (Haemonchus contortus [5]): 100% | IC50 (Rattus norvegicus): 3990 µM | Days (Stomoxys calcitrans [8]): 1

O=S(=O)(c1ccc(OC(F)(F)F)cc1)C(CSc1ccc(F)cc1)S(=O)(=O)C(F)(F)F (stereo not drawn)
Reduction (Haemonchus contortus [1]): 100% | ASF (Stomoxys calcitrans [3]): 50 p.p.m. | Reduction (Haemonchus contortus [5]): 100% | Days [6]: 6

O=S(=O)(CS(=O)(=O)C(F)(F)F)c1ccccc1
ASF (Stomoxys calcitrans [3]): 50 p.p.m.

O=S(=O)(c1ccc(Cl)c(Cl)c1)C(Cc1ccc(C(F)(F)F)cc1)S(=O)(=O)C(F)(F)F (stereo not drawn)
ASF (Stomoxys calcitrans [3]): 100 p.p.m.

O=S(=O)(CS(=O)(=O)C(F)(F)C(F)(F)C(F)(F)C(F)(F)F)c1ccc(OC(F)(F)F)cc1
ASF (Stomoxys calcitrans [3]): 25 p.p.m.

O=S(=O)(CS(=O)(=O)C(F)(F)F)c1ccc(SC(F)(F)C(F)F)c(Cl)c1
ASF (Stomoxys calcitrans [3]): >100 p.p.m.

O=S(=O)(CS(=O)(=O)C(F)(F)F)c1ccc(NS(=O)(=O)C(F)(F)F)cc1
ASF (Stomoxys calcitrans [3]): 100 p.p.m.

CC(C)(C)c1ccc(S(=O)(=O)CS(=O)(=O)C(F)(F)F)cc1
logP [2]: 2.4 | ASF (Stomoxys calcitrans [3]): >100 p.p.m. | pKa [4]: 5.1 | IC50 (Rattus norvegicus): 2800 µM

O=S(=O)(CS(=O)(=O)C(F)(F)F)c1ccc(F)cc1
logP [2]: 1.3 | ASF (Stomoxys calcitrans [3]): 100 p.p.m. | pKa [4]: 4.6 | IC50 (Rattus norvegicus): 3150 µM

O=S(=O)(CS(=O)(=O)C(F)(F)F)c1ccc(OC(F)(F)F)cc1
Reduction (Haemonchus contortus [1]): 100% | logP [2]: 2.2 | ASF (Stomoxys calcitrans [3]): 25 p.p.m. | pKa [4]: 4.1 | Reduction (Haemonchus contortus [5]): 100% | IC50 (Rattus norvegicus): 2950 µM | Days [6]: 10

FC(F)(F)Oc1ccc(SCSC(F)(F)F)cc1
ASF (Stomoxys calcitrans [3]): >100 p.p.m.

CC(S(=O)(=O)c1ccc(Cl)c(Cl)c1)S(=O)(=O)C(F)(F)F (stereo not drawn)
ASF (Stomoxys calcitrans [3]): 25 p.p.m.

O=S(=O)(CS(=O)(=O)C(F)(F)F)c1cccc(C(F)(F)F)c1
ASF (Stomoxys calcitrans [3]): >100 p.p.m.

O=S(=O)(CS(=O)(=O)C(F)(F)F)c1ccc(SC(F)(F)C(F)F)cc1
ASF (Stomoxys calcitrans [3]): >100 p.p.m.

O=S(=O)(CS(=O)(=O)C(F)(F)F)c1ccc(F)c(Cl)c1
ASF (Stomoxys calcitrans [3]): 100 p.p.m.

O=S(=O)(c1ccc(OC(F)(F)F)cc1)C(CSc1cccc(F)c1)S(=O)(=O)C(F)(F)F (stereo not drawn)
ASF (Stomoxys calcitrans [3]): 50 p.p.m.

O=S(=O)(CS(=O)(=O)C(F)(F)F)c1ccc(Cl)cc1
Reduction (Haemonchus contortus [7]): 100% | logP [2]: 1.9 | ASF (Stomoxys calcitrans [3]): 50 p.p.m. | pKa [4]: 4.4 | Reduction (Haemonchus contortus [5]): 100% | IC50 (Rattus norvegicus): 4000 µM | Days (Stomoxys calcitrans [8]): 3

O=S(=O)(CS(=O)(=O)C(F)(F)F)c1ccc(C(F)(F)F)cc1
Reduction (Haemonchus contortus [1]): 100% | logP [2]: 1 | ASF (Stomoxys calcitrans [3]): 50 p.p.m. | pKa [4]: 4 | Reduction (Haemonchus contortus [5]): 100% | IC50 (Rattus norvegicus): 5400 µM | Days [6]: 0

CC(C)(C)Sc1ccc(S(=O)(=O)CS(=O)(=O)C(F)(F)F)cc1
ASF (Stomoxys calcitrans [3]): >100 p.p.m.

O=S(=O)(CS(=O)(=O)C(F)(F)F)c1ccc(O)cc1
ASF (Stomoxys calcitrans [3]): >100 p.p.m.

O=S(=O)(CS(=O)(=O)C(F)(F)F)c1c(Cl)cccc1Cl
ASF (Stomoxys calcitrans [3]): >100 p.p.m.

CS(=O)(=O)Oc1ccc(S(=O)(=O)CS(=O)(=O)C(F)(F)F)cc1
ASF (Stomoxys calcitrans [3]): >100 p.p.m.

O=[N+]([O-])c1ccc(S(=O)(=O)CS(=O)(=O)C(F)(F)F)cc1
ASF (Stomoxys calcitrans [3]): >100 p.p.m.

O=S(=O)(CS(=O)(=O)C(F)(F)F)c1ccc(OS(=O)(=O)C(F)(F)F)cc1
ASF (Stomoxys calcitrans [3]): 100 p.p.m.

N#Cc1ccc(S(=O)(=O)CS(=O)(=O)C(F)(F)F)cc1
ASF (Stomoxys calcitrans [3]): >100 p.p.m.

COc1ccc(S(=O)(=O)CS(=O)(=O)C(F)(F)F)cc1
ASF (Stomoxys calcitrans [3]): >100 p.p.m.

O=S(=O)(c1ccc(OC(F)(F)F)cc1)C(CSc1ccc(Cl)cc1)S(=O)(=O)C(F)(F)F (stereo not drawn)
ASF (Stomoxys calcitrans [3]): 50 p.p.m.

O=S(=O)(CS(=O)(=O)C(F)(F)F)c1ccc(Br)cc1
ASF (Stomoxys calcitrans [3]): 25 p.p.m.

O=S(=O)(c1ccc(Cl)cc1)C(Cc1ccccc1)S(=O)(=O)C(F)(F)F (stereo not drawn)
ASF (Stomoxys calcitrans [3]): >100 p.p.m.

CC(S(=O)(=O)c1ccc(Cl)cc1)S(=O)(=O)C(F)(F)F (stereo not drawn)
ASF (Stomoxys calcitrans [3]): 50 p.p.m.

O=S(=O)(c1ccc(OC(F)(F)F)cc1)C(Cl)(Cl)S(=O)(=O)C(F)(F)F
ASF (Stomoxys calcitrans [3]): >100 p.p.m.

O=S(=O)(CS(=O)(=O)C(F)(F)F)c1ccccc1Cl
ASF (Stomoxys calcitrans [3]): >100 p.p.m.

O=S(=O)(CS(=O)(=O)C(F)(F)F)c1ccc(OC(F)(F)C(F)F)cc1
ASF (Stomoxys calcitrans [3]): 25 p.p.m.

O=[N+]([O-])c1ccc(O)c([N+](=O)[O-])c1 [2,4-DINITROPHENOL]
logP [2]: 1.5 | pKa [4]: 4.6 | IC50 (Rattus norvegicus): 1000 µM

Cc1cc(C(C#N)c2ccc(Cl)cc2)c(Cl)cc1NC(=O)c1cc(I)cc(I)c1O (stereo not drawn) [CLOSANTEL]
IC50 (Rattus norvegicus): 927 µM

Source: ChEMBL document CHEMBL1131378, “Synthesis and endectocidal activity of novel 1-(arylsulfonyl)-1-[(trifluoromethyl)sulfonyl]methane derivatives” (J Med Chem, 1998)
